In the library only some 2.6% were active in any assay of this set; here they are far more common.
SENP6 inh: SENP6 protease inhibition; Q9GZR1; Recombinant SENP6 catalytic domain, aminoluciferin luminescence; inhibition, % at 10 µM; 330,000 compounds, 1.8% hits; AID 2599;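 active = inhibition above about 50% at the single tested dose, limit read from the data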
SENP8 block-1: SENP8 protease inhibition; purified SENP8, Z-RLRGG-aminoluciferin cleavage, luminescence; AID 2540; Q96LD8; 330,000 compounds, 1.2% hits; inhibition, % at 10 µM; in the data active = inhibition above about 50%
Target sequence (Q96LD8 whole entry, looked up): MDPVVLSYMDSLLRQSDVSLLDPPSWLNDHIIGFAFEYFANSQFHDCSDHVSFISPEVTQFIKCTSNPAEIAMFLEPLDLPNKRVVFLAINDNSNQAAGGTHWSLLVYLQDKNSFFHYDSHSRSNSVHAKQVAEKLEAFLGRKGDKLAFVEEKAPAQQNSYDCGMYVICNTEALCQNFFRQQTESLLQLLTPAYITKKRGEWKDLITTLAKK
SENP7 inh: inhibitors of human SENP7 protease; inhibition, % at 5 µM; 330,000 compounds, 1.5% hits; AID 434973; Q9BQF6; recombinant SENP7, Z-RLRGG-aminoluciferin luminescence, 40 min;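 active = inhibition above about 50% at the single test dose, limit read from the data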
SENP8 block-2: inhibitors of human SENP8 protease; Q96LD8; AID 602440; recombinant SENP8, Nedd8 substrate fluorescence; inhibition, % at 20 µM; 360,000 compounds, 0.64% hits; in the data active = inhibition mostly above about 40%, no sharp cut-off; inactive = mostly below about 27%
SENP1 FRET inh: inhibitors of human SENP1 SUMO protease catalytic domain | Q9P0U3 | recombinant SENP1 catalytic domain, CyPet-SUMO1-YPet FRET cleavage | inhibition, % at 10 µM | 360,000 compounds, 0.21% hits;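 active = inhibition at least 30% at 10 µM, raw YFP signal under a set limit, fluorescence ratio 0.5 to 1.5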
Target sequence (Q9P0U3 419-644 limits assumed): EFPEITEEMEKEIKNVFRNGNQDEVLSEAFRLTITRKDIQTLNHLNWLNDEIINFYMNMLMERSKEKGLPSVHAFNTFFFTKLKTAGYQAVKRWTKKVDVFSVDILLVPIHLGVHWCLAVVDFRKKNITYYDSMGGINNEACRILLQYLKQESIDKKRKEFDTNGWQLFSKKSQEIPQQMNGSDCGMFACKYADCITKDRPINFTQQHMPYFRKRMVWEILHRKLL
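Test system: human SENP1 catalytic domain; medium: Tris pH 8 buffer plus EDTA, NaCl, BME, BSA, NP40, catalase; incubation: 50 min reaction at room temperature; technique: FRET, CFP and YFP emission; controls: no-enzyme low control and enzyme-plus-DMSO high control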
Platelet DG rel: modulates dense granule release in human platelets. human platelet-rich plasma, SFLLRN dense granule ATP release, luminescence. inhibition, %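 (compounds screened at 7.5 µM in platelet-rich plasma)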. 300,000 compounds, 0.22% hits. AID 1663;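 active = mean replicate score, as percent of positive control, at or above 50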
SENP8 conf: human SENP8 inhibition, confirmed. Recombinant SENP8, Z-RLRGG-aminoluciferin luminescence, 60 min. inhibition, % at 12.5 µM. shares compounds with SENP7 inh. AID 488912. 6,200 compounds, 40% hits;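 active = mean inhibition across replicates above about 50%, limit read from the data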
SENP6 conf: confirmation of human SENP6 protease inhibitors | shares compounds with SENP7 inh | recombinant SENP6, Z-RLRGG-aminoluciferin luminescence | inhibition, % at 12.5 µM | 6,200 compounds, 58% hits
SENP7 confirm: human SENP7 inhibition, confirmed; shares compounds with SENP7 inh; recombinant SENP7, Z-RLRGG-aminoluciferin luminescence, 40 min; inhibition, % at 12.5 µM; 6,200 compounds, 69% hits; AID 488917
Casp3 select: selectivity test for SENP inhibitors: human caspase-3 inhibition | shares compounds with SENP7 inh | purified caspase-3, Z-DEVD-aminoluciferin luminescence, 60 min | inhibition, % at 12.5 µM | 6,200 compounds, 60% hits | AID 488918;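 active = mean inhibition above about 50%, limit read from the data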
Target sequence (P42574 28-227 limits assumed): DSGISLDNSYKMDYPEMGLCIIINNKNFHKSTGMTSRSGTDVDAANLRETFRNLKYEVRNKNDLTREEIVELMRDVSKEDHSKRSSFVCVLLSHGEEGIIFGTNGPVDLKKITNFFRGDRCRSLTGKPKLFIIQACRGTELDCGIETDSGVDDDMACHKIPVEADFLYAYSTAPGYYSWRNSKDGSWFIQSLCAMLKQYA
Luc interf: counter-screen for SENP inhibitors: luminescence interference. shares compounds with SENP7 inh. Pre-incubated SENP8/Z-RLRGG-aminoluciferin, luciferase luminescence interference. inhibition, % at 12.5 µM. 6,200 compounds, 39% hits. AID 488919;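 active = mean inhibition above about 50% when retested at one dose, limit read from the data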
Numbers stand for hits.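 Rule for the calls, unless noted: active = mean inhibition above about 50% in the one-dose retest (limit read from the data); inactive = the rest.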

Results for Cc1ccc(N=Nc2ccc(O)cc2)c(Br)c1 ?
SENP6 inh: 64; SENP8 block-1: 56; SENP7 inh: inactive; SENP8 block-2: inactive; SENP1 FRET inh: inactive; Platelet DG rel: inactive; SENP8 conf: 74; SENP6 conf: 73; SENP7 confirm: 86; Casp3 select: inactive; Luc interf: 69

What do the screens show for `Oc1[nH]c2ccccc2c1C=Nc1ccc2c(c1)OCO2`?
SENP6 inh: 86.3; SENP8 block-1: 75.6; SENP7 inh: inactive; SENP8 block-2: inactive; SENP1 FRET inh: inactive; Platelet DG rel: inactive; SENP8 conf: 66.9; SENP6 conf: 88.0; SENP7 confirm: 99.4; Casp3 select: 83.1; Luc interf: inactive

How did CCOc1ccc(NC(=S)Nc2cccc3ccccc23)cc1 do in these assays?
SENP6 inh: 88.2; SENP8 block-1: 50.4; SENP7 inh: inactive; SENP8 block-2: inactive; SENP1 FRET inh: inactive; Platelet DG rel: inactive; SENP8 conf: inactive; SENP6 conf: inactive; SENP7 confirm: inactive; Casp3 select: inactive; Luc interf: inactive

What do the screens show for `c1ccc(-c2noc(C3CCCCC3)n2)nc1`?
SENP6 inh: 59; SENP8 block-1: inactive; SENP7 inh: 55; SENP8 block-2: inactive; SENP1 FRET inh: inactive; Platelet DG rel: inactive; SENP8 conf: inactive; SENP6 conf: 50; SENP7 confirm: 83; Casp3 select: 79; Luc interf: inactive

How did O=C(NCCSc1ccccc1)c1ccccc1 do in these assays?
SENP6 inh: inactive; SENP8 block-1: inactive; SENP7 inh: inactive; SENP8 block-2: inactive; SENP1 FRET inh: inactive

What do the screens show for `O=C(COc1ccc2c3c(c(=O)oc2c1)CCC3)Nc1ccccn1`?
SENP6 inh: inactive; SENP8 block-1: inactive; SENP7 inh: 89.4; SENP8 block-2: inactive; SENP1 FRET inh: inactive; Platelet DG rel: inactive; SENP8 conf: inactive; SENP6 conf: inactive; SENP7 confirm: inactive; Casp3 select: 66.3; Luc interf: inactive

What do the screens show for `NC(=O)c1ccccc1N/C=C/C(=O)c1ccco1`?
SENP6 inh: 73; SENP8 block-1: inactive; SENP7 inh: inactive; SENP8 block-2: inactive; SENP1 FRET inh: inactive; Platelet DG rel: inactive; SENP8 conf: 72; SENP6 conf: 69; SENP7 confirm: 87; Casp3 select: 86; Luc interf: 72

Results for COc1ccc(C(C(=O)NCc2ccccc2)n2c(-c3ccccn3)nc3ccccc32)cc1 (stereo unspecified) ?
SENP8 block-2: inactive; SENP1 FRET inh: inactive

Results for O=C(Nc1nc(-c2cc(F)ccc2F)cs1)c1ccccn1 ?
SENP6 inh: inactive; SENP8 block-1: inactive; SENP7 inh: inactive; SENP8 block-2: inactive; SENP1 FRET inh: inactive; Platelet DG rel: inactive

Results for CCO/C=C1\C(=O)N(c2ccccc2)C(=O)c2ccccc21 ?
SENP6 inh: 53; SENP8 block-1: inactive; SENP7 inh: inactive; SENP8 block-2: inactive; SENP1 FRET inh: inactive; SENP8 conf: inactive; SENP6 conf: 54; SENP7 confirm: inactive; Casp3 select: inactive; Luc interf: inactive

How did COc1ccc(NC(=O)OC(C)C)cc1 do in these assays?
SENP6 inh: 55; SENP8 block-1: inactive; SENP7 inh: inactive; SENP8 block-2: inactive; SENP1 FRET inh: inactive; Platelet DG rel: inactive; SENP8 conf: inactive; SENP6 conf: inactive; SENP7 confirm: 71; Casp3 select: 75; Luc interf: inactive

Results for CCOC(=O)[C@@H]1[C@H]2COc3ccccc3[C@@H]2N2C(=O)N(c3ccc(Cl)cc3)C(=O)[C@]12C ?
SENP6 inh: inactive; SENP8 block-1: inactive; SENP7 inh: inactive; SENP8 block-2: inactive; SENP1 FRET inh: inactive; Platelet DG rel: inactive

Results for O=C(Nc1ccc(C(=O)N2CCCCC2)cc1)Nc1cccc(Cl)c1 ?
SENP6 inh: 66.7; SENP8 block-1: inactive; SENP7 inh: 72.8; SENP8 block-2: inactive; SENP1 FRET inh: inactive; Platelet DG rel: inactive; SENP8 conf: inactive; SENP6 conf: inactive; SENP7 confirm: inactive; Casp3 select: inactive; Luc interf: inactive

What do the screens show for `Cc1nc2ccc(NC(=O)c3cc(Cl)ccn3)cc2s1`?
SENP6 inh: 74; SENP8 block-1: 60; SENP7 inh: 68; SENP8 block-2: inactive; SENP1 FRET inh: inactive; Platelet DG rel: inactive; SENP8 conf: inactive; SENP6 conf: inactive; SENP7 confirm: 59; Casp3 select: inactive; Luc interf: inactive

Results for Cc1[nH]c2ccccc2c1/C=N\NC(=O)CNc1ccc2c(c1)OCO2 ?
SENP6 inh: inactive; SENP8 block-1: inactive; SENP7 inh: inactive; SENP8 block-2: inactive; SENP1 FRET inh: inactive; Platelet DG rel: inactive

What do the screens show for `N#C/C(=C\c1ccc(Cl)c([N+](=O)[O-])c1)c1ccccn1`?
SENP6 inh: inactive; SENP8 block-1: inactive; SENP7 inh: inactive; SENP8 block-2: inactive; SENP1 FRET inh: inactive; Platelet DG rel: inactive

How did O=C(NCCNc1ccc2ccccc2c1)c1cccn2c(=O)c3sccc3nc12 do in these assays?
SENP6 inh: 56; SENP8 block-1: inactive; SENP7 inh: inactive; Platelet DG rel: inactive

What do the screens show for `Cc1oc(C(C)(C)C)cc1C(=O)Nc1ccc(C(=O)O)cc1`?
SENP6 inh: inactive; SENP8 block-1: inactive; SENP7 inh: inactive; SENP8 block-2: inactive; SENP1 FRET inh: inactive; Platelet DG rel: inactive

How did Cc1cc(N(C)C)ccc1N=Nc1ccc2ncccc2c1 do in these assays?
SENP6 inh: 92; SENP8 block-1: 92; SENP7 inh: 96; SENP8 block-2: inactive; SENP1 FRET inh: inactive; Platelet DG rel: inactive; SENP8 conf: 90; SENP6 conf: 96; SENP7 confirm: inactive; Casp3 select: inactive; Luc interf: 56

Results for CCCCOc1ccc(-c2nc(-c3cccnc3)no2)cc1 ?
SENP6 inh: 81; SENP8 block-1: 64; SENP7 inh: 79; SENP8 block-2: inactive; SENP1 FRET inh: inactive; Platelet DG rel: inactive; SENP8 conf: inactive; SENP6 conf: inactive; SENP7 confirm: inactive; Casp3 select: inactive; Luc interf: inactive

Source: PubChem (several laboratories)
